Results: PubChem BioAssay AID638 (SRMLSC, 2007)
In all, about 1,300 compounds went through this assay and about 65 (5%) were called active. The list is a sample of the results. Measured potencies and affinities stand elsewhere. Values without a mark were called inactive.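 How the source made its calls: active means growth inhibition reaching a set limit at one or more tested doses; inactive means the rest.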

Assay: growth inhibition of wild-type E. coli, dose response, BW25113 wild type, OD615 (AID 638)
Conditions: at 100 µM (top of the series) unless noted
Summary of the method: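 Assay system: E. coli BW25113 wild type; buffer or medium: Kanamycin-supplemented LB broth; signal: optical density (absorbance) at 615 nm; controls: chloramphenicol 30 µM control; doses: compound concentration series; times: bacterial exposure to compound 20 h at 37 °C; evaluation: IC50 from 4-parameter logistic, bounds fixed 0–100%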
For `Cn1c(=O)c(C(=S)NC(=O)C2CC2)c(N)n(Cc2ccccc2)c1=O`, the growth inhibition was -3.57%.
In the case of `COc1cccc(N2CC(C(=O)Nc3ccc(C(=O)OC(C)C)cc3)CC2=O)c1` (stereo not given), the growth inhibition is reported as 5.31%.
`c1ccc(N2CCN(c3ncnc4c3oc3ccccc34)CC2)cc1` gave a growth inhibition of -9.68%.
For `Cc1cc(N2CCCCC2)nc(SCc2ccc(C#N)cc2)n1`, the growth inhibition was -5.55%.
`N=c1c2c(-c3ccccc3)c(-c3ccccc3)n(Cc3ccco3)c2ncn1Cc1ccco1` showed a growth inhibition of 8.39%.
`N#Cc1nc(Cc2cccc3ccccc23)oc1NCCCn1ccnc1` showed a growth inhibition of 2.47%.
Work on `CCOC(=O)C1CCCN(c2ncnc3c2cnn3-c2ccc(Cl)cc2)C1` (stereo not given) yielded a growth inhibition of -11.7%.
For `O=C(COc1ccc2ccccc2c1Br)N1CCN(c2ccccn2)CC1`, the growth inhibition was -12.5%.
`C(=C\c1ccccc1)/CN1CCN(c2ncnc3c2oc2ccccc23)CC1` gave a growth inhibition of -1.65%.
`CCn1c(C(=O)N2CCC(Cc3ccccc3)CC2)cc2sccc21` showed a growth inhibition of -18.6%.
For `Cc1ccc(NC(=O)N2CCC(c3nc4c(nnn4Cc4cccc(Cl)c4)c(=O)[nH]3)CC2)cc1`, the growth inhibition was -0.39%.
Molecule `C=CCn1c(SCC(O)Cn2c3ccccc3c3ccccc32)nnc1-c1ccco1` (stereo not given) has a growth inhibition of -9.43%.
`O=C(Nc1nnc(-c2ccccc2)o1)c1nc2ccccc2s1` showed a growth inhibition of -11.8%.
With `O=C(CN(Cc1ccc2c(c1)OCO2)C(=O)CSc1nc2ccccc2o1)NC1CCCCC1` the growth inhibition was -6.97%.
`CCn1c(SC)nnc1-c1sc2cc(Cl)ccc2c1Cl` gave a growth inhibition of 2.34%.
Molecule `c1ccc(-c2nc(CSc3nnc(-c4cccs4)o3)cs2)cc1` has a growth inhibition of -5.14%.
In the case of `O=C(Nc1ccc2c(c1)CCC2)C1COc2ccccc2O1` (stereo not given), the growth inhibition is reported as 7.62%.
In the case of `Brc1cc(Br)c2ncnc(N3CCCCC3)c2c1`, the growth inhibition is reported as 7.11%.
Molecule `O=C(Nc1nc2ccccc2n1CCOc1ccc(Cl)cc1)c1ccco1` has a growth inhibition of 3.35%.
Molecule `CCOc1ccc(NS(=O)(=O)c2ccc(SC)cc2)cc1` has a growth inhibition of 11.9%.
`Cn1c(=O)n(CCCOc2ccc(Br)cc2)c2ccccc21` showed a growth inhibition of 9.45%.
For `Cc1ccc(NC(=O)c2nnn(-c3cc(C)cc(C)c3)c2N)cc1`, the growth inhibition was -3.73%.
For `CCOC(=O)c1cc2sccc2n1Cc1ccc(C#N)cc1`, the growth inhibition was -10.3%.
Molecule `C=C(C)COc1ccc(-c2n[nH]c(C)c2-c2ccccc2OC)c(O)c1` has a growth inhibition of 8.4%.
Molecule `COc1ccccc1N1CCN(C(=O)COc2ccc(C)cc2Br)CC1` has a growth inhibition of 12.1%.
